# How the values were obtained:
# [1] = Plasma pharmacokinetics after single and multiple dosing; format: in vivo, human; details: for Accumulation ratio, geometric mean (CV %): AUC0–last day 15 / day 1; for Mean (SD) metabolite to parent ratio: ORM-21444 AUC0–last / ODM-203 AUC0–last
# Procedure, shortened: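 Oral once-daily test compound. Capsule single dose on day 1 after a low-phosphate light breakfast. In tablet cohorts, one capsule dose was followed a week later by continuous daily tablets from 200 mg. Plasma sampled on day 1 and day 8 or 15 predose and 0.1–24 h post-dose, plus predose from day 8. Cmax, Tmax and AUC0–last (linear trapezoidal) were log-transformed. Accumulation = day 15/day 1 AUC; metabolite ratio = metabolite/parent AUC.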
# [2] = system: cell lines with increased FGFR activity; details: cell lines with increased FGFR activity and known dependency on FGFR signalling; cited from earlier work
smiles,measurement,setting,value
Cn1cc(-c2ccc3c(c2)ncn3-c2cc(NS(=O)(=O)C3CC3)cc(-c3ccc(F)cc3F)c2)cn1 [ODM-203],interindividual variability of steady-state AUC (coefficient of variation),[1]; 400 mg tablet group at day 15,90%
same,"Accumulation ratio, geometric mean (CV %)",[1]; tablet 200 mg (n=3),2.3 (23)
same,"Accumulation ratio, geometric mean (CV %)",[1]; tablet 300 mg (n=3),2.3 (123)
same,"Accumulation ratio, geometric mean (CV %)",[1]; tablet 400 mg (n=24),5.5 (76)
same,Mean (SD) metabolite to parent ratio,"[1]; tablet 200 mg, Day 1 (n=3)",0.043 (0.022)
same,Mean (SD) metabolite to parent ratio,"[1]; tablet 200 mg, Day 15 (n=3)",0.085 (0.043)
same,Mean (SD) metabolite to parent ratio,"[1]; tablet 300 mg, Day 1 (n=3)",0.061 (0.030)
same,Mean (SD) metabolite to parent ratio,"[1]; tablet 300 mg, Day 15 (n=3)",0.094 (0.004)
same,Mean (SD) metabolite to parent ratio,"[1]; tablet 400 mg, Day 1 (n=25)",0.048 (0.034)
same,Mean (SD) metabolite to parent ratio,"[1]; tablet 400 mg, Day 15 (n=24)",0.117 (0.031)
same,average Tmax in different cohorts,[1]; after a single dose,6 to 10 h
same,individual Tmax range,[1]; after a single dose,3 to 24 h
same,average accumulation ratios,"[1]; based on AUC0–last, different cohorts",2.3–5.5
same,tablet formulation compared with capsule formulation,[1]; in vivo,higher exposure and lower variability
same,AUC ratio (metabolite ORM-21444 to ODM-203),[1]; steady state,less than 0.15
same,half-life,"[1]; suggested by accumulation ratios, different cohorts",30 to 70 h
same,"Cmax, geometric mean (CV %)","[1]; tablet 200 mg, Day 1 (n=3)",1539 (9) ng/mL
same,"Median (min, max) Tmax","[1]; tablet 200 mg, Day 1 (n=3)",8.0 (7.7 to 11.1) h
same,"Cmax, geometric mean (CV %)","[1]; tablet 200 mg, Day 15 (n=3)",3118 (28) ng/mL
same,Mean (SD) Caverage,"[1]; tablet 200 mg, Day 15 (n=3)",2560 (719) ng/mL
same,"Median (min, max) Tmax","[1]; tablet 200 mg, Day 15 (n=3)",8.0 (6.0 to 11.2) h
same,"Cmax, geometric mean (CV %)","[1]; tablet 300 mg, Day 1 (n=3)",2608 (46) ng/mL
same,"Median (min, max) Tmax","[1]; tablet 300 mg, Day 1 (n=3)",6.0 (4.1 to 6.1) h
same,"Cmax, geometric mean (CV %)","[1]; tablet 300 mg, Day 15 (n=3)",4906 (148) ng/mL
same,Mean (SD) Caverage,"[1]; tablet 300 mg, Day 15 (n=3)",5652 (5460) ng/mL
same,"Median (min, max) Tmax","[1]; tablet 300 mg, Day 15 (n=3)",6.1 (3.1 to 8.7) h
same,"Cmax, geometric mean (CV %)","[1]; tablet 400 mg, Day 1 (n=25)",1933 (49) ng/mL
same,"Median (min, max) Tmax","[1]; tablet 400 mg, Day 1 (n=25)",6.3 (3.1 to 24.7) h
same,"Cmax, geometric mean (CV %)","[1]; tablet 400 mg, Day 15 (n=24)",9070 (81) ng/mL
same,Mean (SD) Caverage,"[1]; tablet 400 mg, Day 15 (n=24)",8928 (5148) ng/mL
same,"Median (min, max) Tmax","[1]; tablet 400 mg, Day 15 (n=24)",6.0 (0.0 to 23.3) h
same,cell proliferation,[2],suppresses cell proliferation
